Experimental findings from publication PMC6810844 (Cellular and molecular life sciences : CMLS, 2019) are described below.

For one test, the target named is T1, BoSGBPMLG-A (Bacteroides ovatus, UniProt A0AAN3A7L1).
T1 sequence (A0AAN3A7L1 23-558): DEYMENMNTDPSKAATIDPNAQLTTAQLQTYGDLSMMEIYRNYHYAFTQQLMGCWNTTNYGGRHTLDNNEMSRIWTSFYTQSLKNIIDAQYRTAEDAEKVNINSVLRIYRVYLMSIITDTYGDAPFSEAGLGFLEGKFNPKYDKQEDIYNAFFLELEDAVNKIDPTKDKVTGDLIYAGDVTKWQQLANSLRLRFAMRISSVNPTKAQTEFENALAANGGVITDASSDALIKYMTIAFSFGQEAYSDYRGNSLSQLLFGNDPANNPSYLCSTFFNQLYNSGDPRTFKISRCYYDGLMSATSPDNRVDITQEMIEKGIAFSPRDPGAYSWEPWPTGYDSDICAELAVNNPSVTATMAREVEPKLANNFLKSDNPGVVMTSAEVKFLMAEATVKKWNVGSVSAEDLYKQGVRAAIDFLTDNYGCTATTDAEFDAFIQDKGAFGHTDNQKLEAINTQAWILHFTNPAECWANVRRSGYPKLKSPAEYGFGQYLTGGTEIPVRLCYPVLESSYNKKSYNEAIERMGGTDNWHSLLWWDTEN
Nature of the test: isothermal titration calorimetry. Format: binding. The conditions noted are these: 50 mM sodium phosphate pH 7.0, 25 °C. The essentials:
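Recombinant His6-tagged protein was expressed in E. coli BL21(DE3), Ni-IMAC purified, and exchanged into 50 mM sodium phosphate pH 7.0. In the cell: 20–100 µM protein at 25 °C, stirred at 280 rpm. Injections: 2 µL, then 24 × 10 µL of 2.5–4.0 mg/mL polysaccharide or 1–2 mM oligosaccharide. Heat recorded. Molar polysaccharide Ka assumed a hexasaccharide motif for MLG and a Glc8-backbone motif for XyG.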
A general note: ITC needs no label: the signal is the heat of the interaction.

The target of the next test is T2, BoSGBPMLG-B (Bacteroides ovatus, UniProt A0ABU3IRL2).
T2 sequence (A0ABU3IRL2 22-420): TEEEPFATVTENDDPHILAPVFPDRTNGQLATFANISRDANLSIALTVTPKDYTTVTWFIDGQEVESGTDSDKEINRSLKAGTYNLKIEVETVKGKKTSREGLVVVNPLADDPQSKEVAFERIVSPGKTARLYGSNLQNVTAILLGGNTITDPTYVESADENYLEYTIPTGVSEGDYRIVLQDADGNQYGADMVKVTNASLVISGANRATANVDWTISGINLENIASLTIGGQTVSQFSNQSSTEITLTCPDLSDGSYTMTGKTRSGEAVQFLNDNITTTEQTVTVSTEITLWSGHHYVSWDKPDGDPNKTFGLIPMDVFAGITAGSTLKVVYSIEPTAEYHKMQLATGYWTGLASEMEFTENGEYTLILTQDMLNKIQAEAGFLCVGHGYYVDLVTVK
Put plainly: isothermal titration calorimetry. The following applies: 50 mM sodium phosphate pH 7.0, 25 °C; n fixed at 1. The class given is binding. The essentials:
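His6-tagged protein was produced in E. coli BL21(DE3) and purified by nickel affinity. Titrations ran at 25 °C in 50 mM sodium phosphate pH 7.0, except bMLG, which used 10 mM HEPES pH 7.0. 20–100 µM protein in the cell received one 2 µL injection, then 24 × 10 µL of 2.5–4.0 mg/mL polysaccharide or 1–2 mM oligosaccharide, with stirring at 280 rpm. MLG Ka was converted from g/L assuming a hexasaccharide motif.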

Take `OC[C@H]1O[C@@H](O[C@H]2[C@H](O)[C@@H](O)[C@H](O[C@H]3[C@H](O)[C@@H](O)[C@H](O[C@H]4[C@H](O)[C@@H](O)[C@H](O[C@H]5[C@H](O)[C@@H](O)[C@H](O[C@H]6[C@H](O)[C@@H](O)C(O)O[C@@H]6CO)O[C@@H]5CO)O[C@@H]4CO)O[C@@H]3CO)O[C@@H]2CO)[C@H](O)[C@@H](O)[C@@H]1O` (stereo partly drawn) [Cellohexaose]: at BoSGBPMLG-A (n fixed at 1), the “Ka (M^-1) / BoSGBPMLG-A” value was “(3.39 ± 0.03) × 10^3”. Also, at BoSGBPMLG-B, the “Ka (M^-1) / BoSGBPMLG-B” value is listed as “(3.1 ± 0.06) × 10^3”.

For the compound `OC[C@H]1O[C@@H](O[C@H]2[C@H](O)[C@@H](O)[C@H](O[C@@H]3[C@@H](O)[C@H](O[C@H]4[C@H](O)[C@@H](O)[C@H](O[C@H]5[C@H](O)[C@@H](O)[C@H](O[C@H]6[C@H](O)[C@@H](CO)OC(O)[C@@H]6O)O[C@@H]5CO)O[C@@H]4CO)O[C@H](CO)[C@H]3O)O[C@@H]2CO)[C@H](O)[C@@H](O)[C@@H]1O` (stereo partly drawn) [MLG6, G4G3G4G4G3G], the “Ka (M^-1) / BoSGBPMLG-A” value at BoSGBPMLG-A is recorded as “(1.44 ± 0.04) × 10^4”. Further, the “Ka (M^-1) / BoSGBPMLG-B” value at BoSGBPMLG-B was “(3.16 ± 0.19) × 10^3”.

Regarding `OC[C@H]1O[C@@H](O[C@H]2[C@H](O)[C@@H](O)[C@H](O[C@H]3[C@H](O)[C@@H](O)[C@H](O[C@@H]4[C@@H](O)[C@H](O[C@H]5[C@H](O)[C@@H](O)[C@H](O[C@H]6[C@H](O)[C@@H](O)[C@H](O[C@H]7[C@H](O)[C@@H](CO)OC(O)[C@@H]7O)O[C@@H]6CO)O[C@@H]5CO)O[C@H](CO)[C@H]4O)O[C@@H]3CO)O[C@@H]2CO)[C@H](O)[C@@H](O)[C@@H]1O` (stereo partly drawn) [MLG7, G4G4G3G4G4G3G], the “Ka (M^-1) / BoSGBPMLG-A” value at BoSGBPMLG-A is given as “(4.51 ± 0.34) × 10^4”. For the same compound, at BoSGBPMLG-B, the “Ka (M^-1) / BoSGBPMLG-B” value was “(4.69 ± 0.13) × 10^3”.
